Experimental findings from ChEMBL document CHEMBL3877330, “Synthesis and Antitumor Activity Evaluation of a Novel Combi-nitrosourea Prodrug: BGCNU” (ACS Med Chem Lett, 2017) are described below.

A short description of data set [1]: Cytotoxicity against AGT-positive human SF763 cells assessed as reduction in cell viability measured after 24 hrs by CCK8 assay. The settings on record: SF763, 24 h. Format: functional, cell-based. Background: Tetrazolium dyes change colour on reduction, which living cells bring about.
The nature of data set [2]: Potency index, ratio of ACNU IC50 to test compound IC50 for AGT-positive human SF763 cells. Format: functional. A digest of the protocol: (§1)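 Cell survival curves were run in human glioma cells, with SF763 high in AGT and SF126 lacking AGT. IC50 values came from the curves. The index is the IC50 of ACNU or BCNU alone divided by the test compound's IC50.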
Data set [3] can be described thus: Potency index, ratio of ACNU IC50 in combination with O6-BG to test compound IC50 for AGT-positive human SF763 cells. In kind it is functional. A digest of the protocol:
(§2)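 Survival curves were run in AGT-high human glioma SF763 cells. […] The index is the IC50 of the combination divided by the test compound's IC50.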

A short description of data set [4]: Potency index, ratio of BCNU IC50 to test compound IC50 for AGT-positive human SF763 cells. In kind it is functional. Put shortly: as §1
Data set [5] can be described thus: Potency index, ratio of BCNU IC50 in combination with O6-BG to test compound IC50 for AGT-positive human SF763 cells. In kind it is functional. A digest of the protocol: as §2
The nature of data set [6]: Cytotoxicity against AGT-positive human SF767 cells assessed as reduction in cell viability measured after 24 hrs by CCK8 assay. Format: functional, cell-based. The settings on record: SF767, 24 h.
Data set [7] is described as follows: Cytotoxicity against AGT-deficient human SF126 cells assessed as reduction in cell viability measured after 24 hrs by CCK8 assay. Format: functional, cell-based. Particulars: SF-126, 24 h.
In data set [8] the test system is SF-126. In words: Potency index, ratio of ACNU IC50 to test compound IC50 for AGT-deficient human SF126 cells. Format: functional. A digest of the protocol:
as §1

The target in data set [9] is T1, Methylated-DNA--protein-cysteine methyltransferase (Homo sapiens) (UniProt P16455).
T1 sequence (whole entry): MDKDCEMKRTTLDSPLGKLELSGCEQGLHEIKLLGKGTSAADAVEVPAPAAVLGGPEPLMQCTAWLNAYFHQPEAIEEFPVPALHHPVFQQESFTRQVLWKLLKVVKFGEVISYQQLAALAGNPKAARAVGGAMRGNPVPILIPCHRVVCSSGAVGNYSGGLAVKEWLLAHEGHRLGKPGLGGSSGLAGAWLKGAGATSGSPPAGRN
As to the kind of experiment: Inhibition of AGT in human SF763 cells assessed as increase in dG-dC crosslinking incubated for 12 hrs by HPLC-ESI-MS/MS analysis. Format: cell-based. A digest of the protocol:
(§3)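 Glioma cells exposed to drug at 0.1, 0.2, 0.4 and 0.6 mM. Genomic DNA then extracted and dG-dC interstrand cross-link levels quantified by HPLC-ESI-MS/MS. Triplicate determinations (n=3) per concentration.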

The target in data set [10] is T1, Methylated-DNA--protein-cysteine methyltransferase (Homo sapiens). As to the kind of experiment: Inhibition of AGT in human SF767 cells assessed as increase in dG-dC crosslinking incubated for 12 hrs by HPLC-ESI-MS/MS analysis. Format: cell-based. Put shortly: as §3
In data set [11] the test system is SF-126. As to the kind of experiment: Binding affinity to DNA in AGT-deficient human SF126 cells assessed as increase in dG-dC crosslinking incubated for 12 hrs by HPLC-ESI-MS/MS analysis. Format: cell-based. Put shortly: as §3
The species entered for data set [12] is Bos taurus. In words: Binding affinity to calf thymus DNA assessed as increase in dG-dC crosslinking incubated for 12 hrs under dark condition by HPLC-ESI-MS/MS analysis. A digest of the protocol:
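Calf thymus DNA treated directly with drug at 0.1, 0.2, 0.4 and 0.6 mM. dG-dC cross-link levels measured by HPLC-ESI-MS/MS.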

Data set [13] is described as follows: n-Octanol/water partition coefficient, log P of the compound at 2 mM by HPLC analysis. In kind it is physicochemical.
Data set [14] in a line: Cytotoxicity against AGT-positive human SF763 cells assessed as reduction in cell viability pretreated with O6-BG for 2 hrs followed by addition of compound measured after 24 hrs by CCK8 assay. In kind it is functional, cell-based. A digest of the protocol:
(§4)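 Nitrosourea combined with 20 µM O6-BG. Survival curves were generated for the glioma cells across a range of drug concentrations, and IC50 was read from those curves.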

The nature of data set [15]: Cytotoxicity against AGT-positive human SF767 cells assessed as reduction in cell viability pretreated with O6-BG for 2 hrs followed by addition of compound measured after 24 hrs by CCK8 assay. Format: functional, cell-based. A digest of the protocol:
as §4

Data set [16] can be described thus: Cytotoxicity against AGT-deficient human SF126 cells assessed as reduction in cell viability pretreated with O6-BG for 2 hrs followed by addition of compound measured after 24 hrs by CCK8 assay. Particulars: SF-126. In kind it is functional, cell-based. Put shortly:
as §4

For `Nc1nc(OCc2ccccc2)c2ncn(CCNC(=O)N(CCCl)N=O)c2n1`, the IC50 in data set [1] was found to be 60 µM; in data set [6], 58 µM; in data set [7], 52 µM. Further, the “Ratio IC50” value in data set [2] is 27; in [3], 17; in data set [4], 5.8; in [5], 3.3; in data set [8], 7 - 9. Moreover, the inhibition entry in data set [9] and in data set [10] was “Dose-dependent effect” each time. For the same compound, the Activity result in data set [11] and in [12] was “Dose-dependent effect” throughout. In [13], the logP at 2000 µM worked out at 1.81.
For `O=NN(CCCl)C(=O)NCCCl` [CARMUSTINE], the IC50 in [1] is 350 µM; in data set [14], 200 µM; in data set [6], 130 µM; in data set [15], 120 µM; in [7], 85 µM; in [16], 55 µM. The inhibition result in [9] and in data set [10] was “Dose-dependent effect” throughout. Further, the Activity result in data set [11] and in [12] was “Dose-dependent effect” throughout.
Regarding `Cc1ncc(CNC(=O)N(CCCl)N=O)c(N)n1` [NIMUSTINE], the IC50 in [1] was determined as 1600 µM; in data set [6] it was 570 µM; in data set [15], 400 µM; in data set [7], 450 µM; in data set [16] it was 360 µM. Also, the inhibition entry in [9] and in data set [10] was “Dose-dependent effect” throughout. For the same compound, the Activity entry in data set [11] and in [12] was “Dose-dependent effect” throughout.

The term IC50 denotes the concentration needed to halve the response being measured. What is called logP is the decadic logarithm of the partition coefficient of the neutral form, usually between octanol and water.
